ChEMBL document CHEMBL1154713, “Molecular iodine promoted synthesis of new pyrazolo[3,4-d]pyrimidine derivatives as potential antibacterial agents” (2010)

Experiments:
Assay type in all cases: functional
[1] = system: Pseudomonas aeruginosa; assay: Antibacterial activity against Pseudomonas aeruginosa PTCC 1431 at 300 ug/ml after 24 hrs by disk diffusion sensitivity assay; details: PTCC 1431, 24 h, read-out: IZ
Method in brief: (§1)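 Disc diffusion on Mueller–Hinton agar poured 5 mm deep, swabbed with 1.2 × 10⁸ CFU/mL bacterial suspension (0.5 McFarland). Compounds dissolved in DMF, diluted with ethanol to 100–600 µg/mL solutions, loaded onto 6.25 mm filter-paper discs. Discs placed in triplicate, incubated 24 h at 37 °C. Average inhibition zone reported, maximum across concentrations shown. Streptomycin used as standard.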

[2] = Antibacterial activity against Escherichia coli HB101 BA 7601C at 300 ug/ml after 24 hrs by disk diffusion sensitivity assay; details: read-out: IZ; method in brief: as §1
[3] = system: Staphylococcus aureus; assay: Antibacterial activity against Staphylococcus aureus PTCC 1074 at 300 ug/ml after 24 hrs by disk diffusion sensitivity assay; details: PTCC 1074, 24 h, read-out: IZ; method in brief: as §1
[4] = system: Bacillus subtilis; assay: Antibacterial activity against Bacillus subtilis PTCC 1365 at 300 ug/ml after 24 hrs by disk diffusion sensitivity assay; details: PTCC 1365, 24 h, read-out: IZ; method in brief: as §1
[5] = Antibacterial activity against Escherichia coli HB101 BA 7601C at 100 ug/ml after 24 hrs by disk diffusion sensitivity assay; details: read-out: IZ; method in brief: as §1
[6] = system: Bacillus subtilis; assay: Antibacterial activity against Bacillus subtilis PTCC 1365 at 100 ug/ml after 24 hrs by disk diffusion sensitivity assay; details: PTCC 1365, 24 h, read-out: IZ; method in brief: as §1
[7] = system: Staphylococcus aureus; assay: Antibacterial activity against Staphylococcus aureus PTCC 1074 at 100 ug/ml after 24 hrs by disk diffusion sensitivity assay; details: PTCC 1074, 24 h, read-out: IZ; method in brief: as §1
[8] = system: Pseudomonas aeruginosa; assay: Antibacterial activity against Pseudomonas aeruginosa PTCC 1431 at 100 ug/ml after 24 hrs by disk diffusion sensitivity assay; details: PTCC 1431, 24 h, read-out: IZ; method in brief: as §1
[9] = system: Pseudomonas aeruginosa; assay: Antibacterial activity against Pseudomonas aeruginosa PTCC 1431 at 400 ug/ml after 24 hrs by disk diffusion sensitivity assay; details: PTCC 1431, 24 h, read-out: IZ; method in brief: as §1
[10] = system: Staphylococcus aureus; assay: Antibacterial activity against Staphylococcus aureus PTCC 1074 at 400 ug/ml after 24 hrs by disk diffusion sensitivity assay; details: PTCC 1074, 24 h, read-out: IZ; method in brief: as §1
[11] = Antibacterial activity against Escherichia coli HB101 BA 7601C at 400 ug/ml after 24 hrs by disk diffusion sensitivity assay; details: read-out: IZ; method in brief: as §1
[12] = system: Bacillus subtilis; assay: Antibacterial activity against Bacillus subtilis PTCC 1365 at 400 ug/ml after 24 hrs by disk diffusion sensitivity assay; details: PTCC 1365, 24 h, read-out: IZ; method in brief: as §1
[13] = system: Bacillus subtilis; assay: Antibacterial activity against Bacillus subtilis PTCC 1365 at 500 ug/ml after 24 hrs by disk diffusion sensitivity assay; details: PTCC 1365, 24 h, read-out: IZ; method in brief: as §1
[14] = Antibacterial activity against Escherichia coli HB101 BA 7601C at 500 ug/ml after 24 hrs by disk diffusion sensitivity assay; details: read-out: IZ; method in brief: as §1
[15] = system: Pseudomonas aeruginosa; assay: Antibacterial activity against Pseudomonas aeruginosa PTCC 1431 at 500 ug/ml after 24 hrs by disk diffusion sensitivity assay; details: PTCC 1431, 24 h, read-out: IZ; method in brief: as §1
[16] = system: Staphylococcus aureus; assay: Antibacterial activity against Staphylococcus aureus PTCC 1074 at 500 ug/ml after 24 hrs by disk diffusion sensitivity assay; details: PTCC 1074, 24 h, read-out: IZ; method in brief: as §1
[17] = system: Bacillus subtilis; assay: Antibacterial activity against Bacillus subtilis PTCC 1365 at 200 ug/ml after 24 hrs by disk diffusion sensitivity assay; details: PTCC 1365, 24 h, read-out: IZ; method in brief: as §1
[18] = system: Pseudomonas aeruginosa; assay: Antibacterial activity against Pseudomonas aeruginosa PTCC 1431 at 200 ug/ml after 24 hrs by disk diffusion sensitivity assay; details: PTCC 1431, 24 h, read-out: IZ; method in brief: as §1
[19] = Antibacterial activity against Escherichia coli HB101 BA 7601C at 200 ug/ml after 24 hrs by disk diffusion sensitivity assay; details: read-out: IZ; method in brief: as §1
[20] = system: Staphylococcus aureus; assay: Antibacterial activity against Staphylococcus aureus PTCC 1074 at 200 ug/ml after 24 hrs by disk diffusion sensitivity assay; details: PTCC 1074, 24 h, read-out: IZ; method in brief: as §1
[21] = Antibacterial activity against Escherichia coli HB101 BA 7601C at 10 ug/ml after 24 hrs by disk diffusion sensitivity assay; details: read-out: IZ
[22] = system: Pseudomonas aeruginosa; assay: Antibacterial activity against Pseudomonas aeruginosa PTCC 1431 at 10 ug/ml after 24 hrs by disk diffusion sensitivity assay; details: PTCC 1431, 24 h, read-out: IZ
[23] = system: Bacillus subtilis; assay: Antibacterial activity against Bacillus subtilis PTCC 1365 at 10 ug/ml after 24 hrs by disk diffusion sensitivity assay; details: PTCC 1365, 24 h, read-out: IZ
[24] = system: Staphylococcus aureus; assay: Antibacterial activity against Staphylococcus aureus PTCC 1074 at 10 ug/ml after 24 hrs by disk diffusion sensitivity assay; details: PTCC 1074, 24 h, read-out: IZ

SMILES: O=c1[nH]c(-c2ccc([N+](=O)[O-])cc2)nc2c1cnn2-c1ccc([N+](=O)[O-])cc1[N+](=O)[O-]
- zone of inhibition at 300 µg/mL [1]: 13.5 mm
- zone of inhibition at 300 µg/mL [2]: 9 mm
- zone of inhibition at 300 µg/mL [3]: 8.5 mm
- zone of inhibition at 300 µg/mL [4]: 9 mm

SMILES: COc1ccc(-c2nc3c(cnn3-c3ccc([N+](=O)[O-])cc3[N+](=O)[O-])c(=O)[nH]2)cc1
- zone of inhibition at 100 µg/mL [5]: 9.5 mm
- zone of inhibition at 100 µg/mL [6]: 10 mm
- zone of inhibition at 100 µg/mL [7]: 10 mm
- zone of inhibition at 100 µg/mL [8]: 12.5 mm

SMILES: O=c1[nH]c(-c2ccccc2)nc2c1cnn2-c1ccc([N+](=O)[O-])cc1[N+](=O)[O-]
- zone of inhibition at 400 µg/mL [9]: 9.5 mm
- zone of inhibition at 400 µg/mL [10]: 9 mm
- zone of inhibition at 400 µg/mL [11]: 15 mm
- zone of inhibition at 400 µg/mL [12]: 10 mm

SMILES: COc1cccc(-c2nc3c(cnn3-c3ccc([N+](=O)[O-])cc3[N+](=O)[O-])c(=O)[nH]2)c1
- zone of inhibition at 100 µg/mL [5]: 11.5 mm
- zone of inhibition at 100 µg/mL [6]: 8 mm
- zone of inhibition at 100 µg/mL [7]: 9 mm
- zone of inhibition at 100 µg/mL [8]: 12.5 mm

SMILES: O=c1[nH]c(-c2ccccc2O)nc2c1cnn2-c1ccc([N+](=O)[O-])cc1[N+](=O)[O-]
- zone of inhibition at 500 µg/mL [13]: 9 mm
- zone of inhibition at 500 µg/mL [14]: 7 mm
- zone of inhibition at 500 µg/mL [15]: 16 mm
- zone of inhibition at 500 µg/mL [16]: 9 mm

SMILES: O=c1[nH]c(-c2cccc([N+](=O)[O-])c2)nc2c1cnn2-c1ccc([N+](=O)[O-])cc1[N+](=O)[O-]
- zone of inhibition at 400 µg/mL [9]: 9 mm
- zone of inhibition at 400 µg/mL [10]: 15 mm
- zone of inhibition at 400 µg/mL [11]: 8 mm
- zone of inhibition at 400 µg/mL [12]: 11 mm

SMILES: O=c1[nH]c(-c2ccc(Cl)cc2)nc2c1cnn2-c1ccc([N+](=O)[O-])cc1[N+](=O)[O-]
- zone of inhibition at 400 µg/mL [9]: 8 mm
- zone of inhibition at 400 µg/mL [10]: 8.5 mm
- zone of inhibition at 400 µg/mL [11]: 10.5 mm
- zone of inhibition at 400 µg/mL [12]: 15 mm

SMILES: O=c1[nH]c(-c2ccc(Br)cc2)nc2c1cnn2-c1ccc([N+](=O)[O-])cc1[N+](=O)[O-]
- zone of inhibition at 100 µg/mL [5]: 17 mm
- zone of inhibition at 100 µg/mL [6]: 9 mm
- zone of inhibition at 100 µg/mL [7]: 9 mm
- zone of inhibition at 100 µg/mL [8]: 10 mm

SMILES: Cc1ccc(-c2nc3c(cnn3-c3ccc([N+](=O)[O-])cc3[N+](=O)[O-])c(=O)[nH]2)cc1
- zone of inhibition at 200 µg/mL [17]: 9 mm
- zone of inhibition at 200 µg/mL [18]: 7.5 mm
- zone of inhibition at 200 µg/mL [19]: 9 mm
- zone of inhibition at 200 µg/mL [20]: 13 mm

SMILES: CN[C@@H]1[C@H](O[C@H]2[C@H](O[C@H]3[C@H](O)[C@@H](O)[C@H](N=C(N)N)[C@@H](O)[C@@H]3N=C(N)N)O[C@@H](C)[C@]2(O)C=O)O[C@@H](CO)[C@H](O)[C@H]1O [STREPTOMYCIN]
- zone of inhibition at 10 µg/mL [21]: 17 mm
- zone of inhibition at 10 µg/mL [22]: 10 mm
- zone of inhibition at 10 µg/mL [23]: 10 mm
- zone of inhibition at 10 µg/mL [24]: 15 mm

SMILES: O=c1[nH]c(-c2cccc(O)c2)nc2c1cnn2-c1ccc([N+](=O)[O-])cc1[N+](=O)[O-]
- zone of inhibition at 500 µg/mL [13]: 12 mm
- zone of inhibition at 500 µg/mL [14]: 12 mm
- zone of inhibition at 500 µg/mL [15]: 9.5 mm
- zone of inhibition at 500 µg/mL [16]: 16 mm
